# NR1D1 modulator – modulates human Rev-erb alpha binding to DNA. AID 1259318. P20393. Rev-erbα–FITC-DNA binding, fluorescence polarization, 90 min. hit rate 0.79% among 370,000. activity, % at 10 µM;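 active = activity above about 14%, limit read from the data; passing the limit was not always enough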;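 note: 0% = DMSO wells with 35 nM protein and 100% = DMSO wells with 750 nM protein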
# Target sequence (P20393 whole entry, looked up): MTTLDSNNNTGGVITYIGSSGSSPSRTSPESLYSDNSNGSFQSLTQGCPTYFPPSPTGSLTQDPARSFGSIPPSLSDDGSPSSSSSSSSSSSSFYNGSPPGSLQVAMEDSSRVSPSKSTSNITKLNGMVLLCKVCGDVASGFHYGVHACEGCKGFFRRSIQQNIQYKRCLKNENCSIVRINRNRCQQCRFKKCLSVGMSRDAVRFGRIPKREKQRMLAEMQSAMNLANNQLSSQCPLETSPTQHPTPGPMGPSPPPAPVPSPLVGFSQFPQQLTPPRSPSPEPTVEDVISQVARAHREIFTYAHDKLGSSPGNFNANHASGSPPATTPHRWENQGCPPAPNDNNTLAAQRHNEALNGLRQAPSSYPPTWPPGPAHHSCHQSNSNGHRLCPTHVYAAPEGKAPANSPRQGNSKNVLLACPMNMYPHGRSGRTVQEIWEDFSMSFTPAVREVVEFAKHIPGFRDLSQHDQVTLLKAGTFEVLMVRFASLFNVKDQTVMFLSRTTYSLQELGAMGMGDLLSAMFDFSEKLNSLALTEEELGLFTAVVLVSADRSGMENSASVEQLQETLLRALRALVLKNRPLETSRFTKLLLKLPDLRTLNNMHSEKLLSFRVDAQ
# Neddylation inh – blocks human cullin neddylation | P61081+Q13564 | TR-FRET cullin neddylation, biochemical | calls only at 25 µM | hit rate 0.58% among 360,000 | AID 651699; in the data active = inhibition above about 36%
# NR2E3 ag-1 – NR2E3 (human) agonism | Q9Y5X4 | AID 2300 | inhibition of corepressor binding, % at 4.78 µM | hit rate 0.12% among 320,000 | GST-NR2E3/biotin-RetCOR TR-FRET, 1536-well;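 active = percent inhibition above the cutoff of mean plus 3 SD of all tested compounds, set per screening campaign, cut at about 20% in these data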;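 note: 0% = DMSO wells and 100% = biotin wells as full block of FRET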
#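 Material: NR2E3–RetCOR corepressor complex / Amount: 1.35 nM GST-NR2E3 / Medium: Tris pH 7.5 / Compound: single nominal compound dose of 4.8 µM / Incubation: 5 h at 4 °C / Technique: TR-FRET, Eu(K)-anti-GST donor, streptavidin-D2 acceptor, ex 340, em 617/671 nm / Read-out basis: percent loss of FRET ratio relative to control wells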
# PG9 binder – small molecules binding HIV-1 gp120 antibody PG9. TR-FRET gp120-PG9 antibody binding. inhibition, % at 6.7 µM. hit rate 0.43% among 360,000. AID 624416; in the data active = inhibition above about 8.5%
# NR2E3 ag-2 – agonists of human NR2E3 nuclear receptor. inhibition of corepressor binding, % at 3.98 µM. Q9Y5X4. CHO-S Gal4-NCOR/VP16-NR2E3 two-hybrid, luciferase. hit rate 0.35% among 360,000;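 active = inhibition above the mean of all tested compounds plus 3 SD, cut at about 70% in these data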;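 note: 0% = DMSO with NR2E3 transfected cells and 100% = cells lacking NR2E3 construct; higher means lower luciferase signal from less NR2E3 corepressor binding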
# NR1D1 mod conf – Rev-erb alpha (human) modulation, hit confirmation; shares compounds with NR1D1 modulator; Rev-erb alpha FITC-DNA binding, fluorescence polarization, 90 min; activation, % at 25 µM; hit rate 61% among 3,000;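 active = activation at or above a set limit, or at least 3 SD above the negative control mean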;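 note: 0% = 35 nM protein with DMSO and 100% = 750 nM protein high control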
# RORg counter – affects RORgamma DNA binding in a Rev-erb alpha counter-screen. shares compounds with NR1D1 modulator. purified RORgamma protein-FITC-DNA binding, fluorescence polarization. IC50, µM. hit rate 8% among 910. AID 1259320;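 active = Compounds whose fitted half-maximal concentration for disrupting protein-DNA binding is below 10 micromolar; the record names Rev-erb in its text, so the target is in doubt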
# Numbers without * were called inactive; i = inactive; nt = no result shown. Sampled rows, rich in hits. Any-hit rate of the full collection: about 2%.
SMILES,NR1D1 modulator,Neddylation inh,NR2E3 ag-1,PG9 binder,NR2E3 ag-2,NR1D1 mod conf,others
CCc1ccc([C@@H]2C[C@H]3CN(Cc4ccccc4OC)C(=O)[C@]34CCCN24)cc1,53*,i,0,-2,-30,3,
COc1ccc(Cn2c(-c3ccc(C)cc3)nc3c(c(=O)c4ccccc4n3C)c2=O)cc1,27*,i,3,1,-6,14,
Nc1nc(N)nc(-c2ccc(Oc3ccccc3)cc2)n1,-5,i,5,0,2,nt,
Cc1ccc(-n2nccc2-c2nn(-c3cccc(C(F)(F)F)c3)c(=O)n(C)c2=O)cc1,33*,i,-3,-1,-9,10,
COc1cccc(S(=O)(=O)Nc2ccc(C(=O)Nc3ccncc3)cc2)c1,5,i,-1,4,3,nt,
CCOC(=O)c1sc(NC(=O)CCc2ccc(OC)cc2)nc1C,27*,i,-4,-1,-7,13,
CCCCCCNC(=O)C(C#N)c1nc2ccccc2nc1N1CCCC1 (stereo not given),-2,i,2,-3,0,nt,
O=C(CN1C(=O)CCSc2ccccc21)Nc1cccc(Cl)c1F,1,nt,nt,nt,nt,nt,
COc1ccc(-c2cc(-c3ccccc3)nc(SCC(=O)Nc3ncc(C)s3)c2C#N)cc1,39*,i,2,3,-2,7,
O=[N+]([O-])c1nccn1CC(O)CCN1CCOCC1 (stereo not given),-6,nt,nt,-1,nt,nt,
O=C(OCC(=O)c1c[nH]c2ccccc12)c1cc(Br)ccc1O,42*,i,1,2,-59,41*,RORg counter=>40
COc1ccccc1Nc1nc2cc(C)ccc2cc1C#N,96*,i,1,0,-13,13,
Cc1ccccc1C(=O)NN(C)c1nc2ccccc2nc1C(F)(F)F,36*,i,-1,-1,-28,31*,
COc1ccc(CCNC(=O)C(=O)NCC2OCCN2S(=O)(=O)c2ccc(Cl)cc2)cc1OC (stereo not given),-9,i,2,1,-17,nt,
COc1ccc(C(=O)/C=C/c2ccccc2)c(O)c1,1,i,1,-1,-20,nt,
CCC(C(=O)NC1CCCC1)n1c(-c2ccncc2)nc2ccccc21 (stereo not given),3,i,nt,-1,nt,nt,
COc1ccccc1NC(=O)c1sc2ncn(Cc3ccc(C)cc3)c(=O)c2c1C,46*,i,5,1,-14,14,
CCn1cc(CNC(=O)c2cc(COc3ccc(F)cc3Cl)on2)cn1,4,i,3,-2,-1,nt,
O=[N+]([O-])c1cc([N+](=O)[O-])c(Oc2cccnc2Br)cc1NN1CCCCC1,16*,i,0,0,-1,-1,
COc1ccc(-c2nc3c(c(=O)[nH]c(=O)n3Cc3ccccc3)n2C)cc1,43*,i,5,0,0,0,
O=C1NC(Cc2ccccc2)c2nc3ccc(Cl)cc3c(=O)n2-c2cc3ccccc3cc21 (stereo not given),22*,i,nt,-1,-12,2,
CCN(CC)c1ccc(/C=C/c2cccc[n+]2C)c(OC)c1,53*,i,-9,-28,0,56*,RORg counter=>40
COCCCNC(=O)C(C#N)c1nc2ccccc2nc1N1CCCC1 (stereo not given),0,nt,-3,1,-2,nt,
C=CCn1c(SCc2c(Cl)cccc2Cl)nnc1-c1cccc(C)c1,3,nt,nt,nt,nt,nt,
Cc1nc(N2CCC(C)CC2)c2c(C)c(C(=O)Nc3ccc(C)c(F)c3)sc2n1,46*,i,3,-3,-2,32*,RORg counter=i
O=C(NCCN1C(=O)C2C3C=CC(C3)C2C1=O)c1cc(F)cc(F)c1 (stereo not given),8,nt,nt,nt,nt,nt,
COc1ccc(-c2c(C#Cc3ccsc3)c3cc(-c4ccc5c(c4)OCO5)ccc3n2C)cc1,21*,i,-6,0,-15,30*,
O=C(CSc1nnc2ccccn12)Nc1ccc2c(c1)OCO2,5,i,-2,-1,-12,nt,
Cc1ccc[n+](CC(=O)Nc2cc(C(F)(F)F)ccc2Cl)c1,0,i,7,0,0,nt,
CCCN(CC1CC1)c1nc(C)nc2c1nnn2Cc1ccccc1,-2,nt,nt,nt,nt,nt,

# Compound activity from PubChem.
